Calls of active or inactive are those of the source. No cut-off for these calls is given here.
Tests used:
[1] = biological target: cGMP-dependent 3',5'-cyclic phosphodiesterase (Homo sapiens, UniProt O00408); assay: Inhibition of PDE2 (unknown origin) using [3H]cAMP or [3H]cGMP as substrate measured after 30 mins by liquid scintillation counting method
[2] = system: Mus musculus; assay: Anxiolytic activity in ICR mouse model of chronic stress-induced cognitive impairment assessed as increase in time spent in open arms at 0.5 mg/kg, ip measured for 5 mins test period by elevated plus maze test; assay type: functional, organism-based
How it was run: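 Chronically stressed mice given the reference drug at 0.5 mg/kg i.p., then tested in the elevated plus-maze for open-arm measures. Mean ± SEM, n = 6, versus vehicle-treated stressed group.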

[3] = organism: Mus musculus; assay: Inhibition of PDE2 in mouse HT22 cells assessed as suppression of corticosterone-induced decrease in cAMP level at 1 uM after 24 hrs by ELISA; assay type: cell-based
How it was run: (§1)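 Corticosterone at 100 μM applied to HT-22 cells for 30 min, followed by compound for 24 h. Intracellular cGMP and cAMP levels measured. Mean ± SEM, n = 6; compared with vehicle-treated corticosterone group.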

[4] = organism: Mus musculus; assay: Inhibition of PDE2 in mouse HT22 cells assessed as suppression of corticosterone-induced decrease in cGMP level at 1 uM after 24 hrs by ELISA; assay type: cell-based; how it was run: as §1
[5] = system: Mus musculus; assay: Anxiolytic activity in ICR mouse model of chronic stress-induced cognitive impairment assessed as increase in time spent in open arms at 2 mg/kg, ip measured for 5 mins test period by elevated plus maze test; assay type: functional, organism-based
[6] = biological target: High affinity cGMP-specific 3',5'-cyclic phosphodiesterase 9A (Homo sapiens, UniProt O76083); assay: Inhibition of PDE9 (unknown origin) using [3H]cAMP or [3H]cGMP as substrate measured after 30 mins by liquid scintillation counting method
Chain of High affinity cGMP-specific 3',5'-cyclic phosphodiesterase 9A (O76083 whole entry): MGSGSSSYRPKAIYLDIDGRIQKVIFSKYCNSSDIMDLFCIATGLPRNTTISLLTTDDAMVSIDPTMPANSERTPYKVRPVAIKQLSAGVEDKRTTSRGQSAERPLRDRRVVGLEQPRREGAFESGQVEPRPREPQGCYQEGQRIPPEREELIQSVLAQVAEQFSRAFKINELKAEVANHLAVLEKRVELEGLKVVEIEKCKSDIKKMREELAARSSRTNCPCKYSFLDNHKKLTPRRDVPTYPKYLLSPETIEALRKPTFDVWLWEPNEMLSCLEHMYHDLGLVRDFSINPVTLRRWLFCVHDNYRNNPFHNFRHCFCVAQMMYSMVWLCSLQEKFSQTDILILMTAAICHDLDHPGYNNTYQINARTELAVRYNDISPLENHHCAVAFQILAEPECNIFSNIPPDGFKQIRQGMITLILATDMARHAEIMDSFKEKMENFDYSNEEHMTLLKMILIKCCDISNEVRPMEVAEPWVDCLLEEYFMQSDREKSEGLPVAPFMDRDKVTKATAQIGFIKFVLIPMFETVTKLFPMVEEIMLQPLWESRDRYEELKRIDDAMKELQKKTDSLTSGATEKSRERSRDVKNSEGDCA

[7] = biological target: cAMP and cAMP-inhibited cGMP 3',5'-cyclic phosphodiesterase 10A (Homo sapiens, UniProt Q9Y233); assay: Inhibition of PDE10 (unknown origin) using [3H]cAMP or [3H]cGMP as substrate measured after 30 mins by liquid scintillation counting method
Chain of cAMP and cAMP-inhibited cGMP 3',5'-cyclic phosphodiesterase 10A (Q9Y233 whole entry): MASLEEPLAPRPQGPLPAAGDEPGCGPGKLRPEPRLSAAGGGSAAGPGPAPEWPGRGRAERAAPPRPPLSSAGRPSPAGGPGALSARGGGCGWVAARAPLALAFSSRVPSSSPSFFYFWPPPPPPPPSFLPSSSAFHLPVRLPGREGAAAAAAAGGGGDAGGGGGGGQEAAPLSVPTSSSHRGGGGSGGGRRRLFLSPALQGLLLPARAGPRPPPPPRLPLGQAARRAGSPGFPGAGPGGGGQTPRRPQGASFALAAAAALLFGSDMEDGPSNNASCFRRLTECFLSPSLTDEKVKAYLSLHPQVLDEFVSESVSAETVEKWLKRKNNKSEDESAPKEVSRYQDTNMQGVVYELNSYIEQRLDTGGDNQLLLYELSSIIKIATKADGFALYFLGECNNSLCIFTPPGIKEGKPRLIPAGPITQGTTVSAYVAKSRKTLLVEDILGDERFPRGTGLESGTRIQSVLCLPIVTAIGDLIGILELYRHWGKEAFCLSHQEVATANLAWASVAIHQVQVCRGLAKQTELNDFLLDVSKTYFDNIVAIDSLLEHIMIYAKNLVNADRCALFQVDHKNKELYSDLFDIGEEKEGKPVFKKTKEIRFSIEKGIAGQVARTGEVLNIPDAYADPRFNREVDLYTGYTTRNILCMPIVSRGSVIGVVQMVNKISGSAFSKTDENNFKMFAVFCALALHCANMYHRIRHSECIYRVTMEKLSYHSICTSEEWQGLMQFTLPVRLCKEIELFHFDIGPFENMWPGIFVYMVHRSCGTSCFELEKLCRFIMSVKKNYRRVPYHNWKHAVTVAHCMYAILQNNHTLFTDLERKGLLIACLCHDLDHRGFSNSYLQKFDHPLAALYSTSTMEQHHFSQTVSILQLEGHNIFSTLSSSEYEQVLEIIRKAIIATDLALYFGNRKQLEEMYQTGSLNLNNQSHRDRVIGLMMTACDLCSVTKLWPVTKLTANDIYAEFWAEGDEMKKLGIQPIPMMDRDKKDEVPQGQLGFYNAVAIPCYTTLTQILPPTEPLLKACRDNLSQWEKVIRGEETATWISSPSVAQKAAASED

[8] = biological target: cGMP-specific 3',5'-cyclic phosphodiesterase (Homo sapiens, UniProt O76074); assay: Inhibition of PDE5 (unknown origin) using [3H]cAMP or [3H]cGMP as substrate measured after 30 mins by liquid scintillation counting method
[9] = biological target: Phosphodiesterase 4 (Homo sapiens, UniProt P27815+Q08499+Q07343+Q08493); assay: Inhibition of PDE4 (unknown origin) using [3H]cAMP or [3H]cGMP as substrate measured after 30 mins by liquid scintillation counting method; assay type: protein assay
[10] = biological target: Phosphodiesterase 1 (Homo sapiens, UniProt P54750+Q01064+Q14123); assay: Inhibition of PDE1 (unknown origin) using [3H]cAMP or [3H]cGMP as substrate measured after 30 mins by liquid scintillation counting method; assay type: protein assay
[11] = Cmax in ICR mouse at 2 mg/kg, po by LC-MS/MS analysis; assay type: ADME, organism-based; parameters: dose 2 mg/kg, route oral; settings: in vivo
[12] = AUC (0 to infinity) in ICR mouse at 2 mg/kg, po by LC-MS/MS analysis; assay type: ADME, organism-based; parameters: dose 2 mg/kg, time infinity, route oral; settings: in vivo
[13] = Ratio of drug level in ICR mouse brain to plasma at 2 mg/kg, po measured after 0.5 hrs by LC-MS/MS analysis; assay type: ADME, organism-based; settings: brain and plasma, read-out: BPR
How it was run: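 Oral dose of 2 mg/kg in mice. Brain and plasma drug levels taken at 0.5 h after oral administration, and expressed as brain-to-plasma ratio.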

[14] = Half life in ICR mouse at 2 mg/kg, po by LC-MS/MS analysis; assay type: ADME, organism-based; settings: in vivo
[15] = Toxicity in ICR mouse assessed as effect on locomotory activity at 0.5 to 2 mg/kg, ig administered as single dose via gavage measured for 10 mins; assay type: organism-based; settings: in vivo, po
How it was run: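 Locomotor activity test in chronically stressed mice; locomotion counts recorded 10 minutes after a single oral treatment. Mean ± SEM, n = 6.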

[16] = Tmax in ICR mouse at 2 mg/kg, po by LC-MS/MS analysis; assay type: ADME, organism-based; settings: in vivo

Chain of cGMP-dependent 3',5'-cyclic phosphodiesterase (O00408 whole entry): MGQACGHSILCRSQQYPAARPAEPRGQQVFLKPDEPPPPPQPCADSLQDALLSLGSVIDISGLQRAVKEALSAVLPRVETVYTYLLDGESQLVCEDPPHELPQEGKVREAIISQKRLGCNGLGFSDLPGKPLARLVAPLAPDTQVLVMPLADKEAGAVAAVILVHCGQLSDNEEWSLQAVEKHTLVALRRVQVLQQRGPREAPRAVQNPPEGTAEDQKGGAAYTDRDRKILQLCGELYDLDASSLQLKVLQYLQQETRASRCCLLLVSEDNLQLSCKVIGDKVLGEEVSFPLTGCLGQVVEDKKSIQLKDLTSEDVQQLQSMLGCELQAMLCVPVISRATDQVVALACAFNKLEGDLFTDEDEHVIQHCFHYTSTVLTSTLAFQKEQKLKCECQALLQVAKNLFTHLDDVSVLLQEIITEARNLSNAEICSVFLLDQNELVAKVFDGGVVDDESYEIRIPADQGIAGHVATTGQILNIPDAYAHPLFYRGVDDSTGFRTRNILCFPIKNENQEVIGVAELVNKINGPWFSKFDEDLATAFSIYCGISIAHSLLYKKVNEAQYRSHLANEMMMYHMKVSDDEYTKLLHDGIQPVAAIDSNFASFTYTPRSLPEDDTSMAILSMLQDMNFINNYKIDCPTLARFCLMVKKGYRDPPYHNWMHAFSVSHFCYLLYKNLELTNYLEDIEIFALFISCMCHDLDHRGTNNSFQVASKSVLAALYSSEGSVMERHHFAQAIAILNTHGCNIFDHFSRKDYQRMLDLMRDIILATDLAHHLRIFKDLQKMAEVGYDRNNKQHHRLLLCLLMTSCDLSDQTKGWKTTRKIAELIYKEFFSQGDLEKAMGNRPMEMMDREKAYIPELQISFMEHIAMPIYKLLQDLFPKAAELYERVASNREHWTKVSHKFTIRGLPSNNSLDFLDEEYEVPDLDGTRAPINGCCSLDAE

SMILES | IC50 [1] | other results
CCCCCCn1cnc2c(=O)[nH]c(Cc3ccc(OCc4ccccc4)cc3)nc21 | 3.91 µM | 
COc1ccc(Cc2nc(O)c3c(C)nc([C@@H](CCCc4ccccc4)[C@@H](C)O)n3n2)cc1OC |  | Activity [2]: inactive; inhibition [3]: Active; inhibition [4]: Active
COc1ccc(CCn2cnc3c(=O)[nH]c(Cc4ccc(OCc5ccccc5)cc4)nc32)cc1OC | > 50 µM | 
CN1C(=O)CN=C(c2ccccc2)c2cc(Cl)ccc21 |  | Activity [5]: Active
O=c1[nH]c(Cc2ccccc2)nc2c1ncn2CCc1c[nH]c2ccccc12 | > 50 µM | 
CCCCCCn1cnc2c(=O)[nH]c(Cc3ccc(OC)cc3)nc21 | 3.79 µM | 
O=c1[nH]c(Cc2ccc(OCc3ccccc3)cc2)nc2c1ncn2CCc1ccccc1 | 5.8 µM | 
CCCCC(CC)Cn1cnc2c(=O)[nH]c(Cc3ccc(OCc4ccccc4)cc3)nc21 (stereo unspecified) | 0.072 µM | IC50 [6]: 13.9 µM; IC50 [7]: > 500 µM; IC50 [8]: > 500 µM; IC50 [9]: > 500 µM; IC50 [10]: > 500 µM
COc1cccc(CCn2cnc3c(=O)[nH]c(Cc4ccccc4)nc32)c1 | 11 µM | 
CCCCn1cnc2c(=O)[nH]c(Cc3ccccc3)nc21 | 4.32 µM | 
CC(CCc1ccccc1)n1cnc2c(=O)[nH]c(Cc3ccccc3)nc21 (stereo unspecified) | 0.31 µM | 
O=c1[nH]c(Cc2ccccc2)nc2c1ncn2Cc1ccc2ccccc2c1 | 3.99 µM | 
O=c1[nH]c(Cc2ccccc2)nc2c1ncn2CCc1cccs1 | 17 µM | 
CCCCCCCCn1cnc2c(=O)[nH]c(Cc3ccccc3)nc21 | 4.28 µM | 
CCCCC(CC)Cn1cnc2c(=O)[nH]c(Cc3ccccc3)nc21 (stereo unspecified) | 1.24 µM | 
CC(c1cccc2ccccc12)N1C=NC2C(=O)NC(Cc3ccccc3)=NC21 (stereo unspecified) | 0.57 µM | 
CCCCC(CC)Cn1cnc2c(=O)[nH]c(Cc3ccc(OC)cc3)nc21 (stereo unspecified) | 0.081 µM | IC50 [6]: 32.3 µM; IC50 [7]: > 500 µM; Cmax [11]: 511 ng/mL; IC50 [8]: > 500 µM; AUC(0-inf) [12]: 646 ng·h/mL; IC50 [9]: > 500 µM; Kp at 0.5 h [13]: 0.56; half-life [14]: 84 min; Activity [15]: Non-Toxic; Tmax [16]: 31.8 min; IC50 [10]: > 500 µM
COc1ccc(CCn2cnc3c(=O)[nH]c(Cc4ccccc4)nc32)cc1OC | 40.3 µM | 
CCCCCCCCn1cnc2c(=O)[nH]c(Cc3ccc(OCc4ccccc4)cc3)nc21 | 2.63 µM | 
O=c1[nH]c(Cc2ccccc2)nc2c1ncn2CCc1ccccc1 | 7.27 µM | 
CCCCn1cnc2c(=O)[nH]c(Cc3ccc(OC)cc3)nc21 | 1.94 µM | 
CCCCn1cnc2c(=O)[nH]c(Cc3ccc(OCc4ccccc4)cc3)nc21 | 5.46 µM | 
CCCCCCn1cnc2c(=O)[nH]c(Cc3ccccc3)nc21 | 5.94 µM | 
